Experimental findings from ChEMBL document CHEMBL2040841, “Design, synthesis and evaluation of triazole functionalized ring-fused 2-pyridones as antibacterial agents” (Eur J Med Chem, 2012) are described below.

The test system of experiment [1] is Escherichia coli. The experiment is described as follows: Antibacterial activity against uropathogenic Escherichia coli isolate UTI89 assessed as inhibition of biofilm formation at 200 uM after 24 hrs by crystal violet staining method. The format is functional, organism-based. In a few lines:
(§1)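 UTI89 grown overnight in LB at 37 °C, then diluted 1:1000 in LB under type-1 pili inducing conditions. Compounds were added at a constant DMSO level, and the plates were incubated 24 h in humid boxes at 26 °C. Wells were washed with water, air dried and stained with 1% crystal violet, and absorbance was read at 600 nm. Growth was monitored in separate plates. Triplicates were compared with DMSO-treated controls.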

For experiment [2], the system named is Escherichia coli. The experiment is described as follows: Inhibition of type 1 pili formation in uropathogenic Escherichia coli isolate UTI89 assessed as inhibition of biofilm formation after 24 hrs by crystal violet staining method. It is filed as functional, organism-based. The following applies: isolate UTI89, 24 h. Summed up:
as §1

Active and inactive are the calls of the source. The rule behind the calls is not given here. A value given as a limit tells only on which side of the number the result lay.

`O=C(O)[C@@H]1CSc2c(-c3cn(CC4CC4)nn3)c(Cc3cccc4ccccc34)c(Br)c(=O)n21`: the inhibition result in experiment [1] is “inactive”. In addition, in experiment [2], the EC50 (in general, the concentration giving half of the maximal effect) is more than 200 µM.

Take `O=C(O)[C@@H]1CSc2c(-c3c[nH]nn3)c(Cc3cccc4ccccc34)cc(=O)n21`: in experiment [1], the inhibition result was “inactive”. The EC50 in experiment [2] is more than 200 µM.

With `O=C(O)c1c(-c2cn(Cc3ccccc3)nn2)sc2c(-c3cccc(C(F)(F)F)c3)c(Cc3cccc4ccccc34)cc(=O)n12`, the EC50 in experiment [2] stood at 50 µM.

On to `Cn1cc(-c2sc3c(C4CC4)c(Cc4cccc5ccccc45)cc(=O)n3c2C(=O)O)nn1`, for which, in experiment [1], the inhibition entry was “inactive”. Further, in experiment [2], the EC50 was 150 µM.

For `Nc1ccc(Cn2cc(-c3c(Cc4cccc5ccccc45)cc(=O)n4c3SC[C@H]4C(=O)O)nn2)cc1`, in experiment [1], the inhibition entry was “inactive”. The EC50 in experiment [2] was more than 200 µM.

For the molecule `Cn1cc(-c2c(Cc3cccc4ccccc34)cc(=O)n3c2SC[C@H]3C(=O)O)nn1`, the inhibition result in experiment [1] is “inactive”. Moreover, in experiment [2], the EC50 was more than 200 µM.

Consider `Cn1cc(-c2c(Cc3cccc4ccccc34)c(Br)c(=O)n3c2SC[C@H]3C(=O)O)nn1`, for which the inhibition entry in experiment [1] is “inactive”. In addition, the EC50 in experiment [2] was more than 200 µM.

For the molecule `O=C(O)[C@@H]1CSc2c(-c3c[nH]nn3)c(Cc3cccc4ccccc34)c(Br)c(=O)n21`, the inhibition entry in experiment [1] was “inactive”. The EC50 in experiment [2] is more than 200 µM.

For the molecule `O=C(O)c1c(-c2c[nH]nn2)sc2c(C3CC3)c(Cc3cccc4ccccc34)cc(=O)n12`, the EC50 in experiment [2] is 75 µM.

For `O=C(O)[C@@H]1CSc2c(-c3cn([C@@H]4OC[C@@H](O)[C@H](O)[C@H]4O)nn3)c(Cc3cccc4ccccc34)cc(=O)n21`, in experiment [1], the inhibition result is “inactive”. In addition, in experiment [2], the EC50 was more than 200 µM.

In the case of `O=C(O)[C@@H]1CSc2c(-c3cn([C@@H]4OC[C@@H](O)[C@H](O)[C@H]4O)nn3)c(Cc3cccc4ccccc34)c(Br)c(=O)n21`, the inhibition result in experiment [1] is “inactive”. Besides, the EC50 in experiment [2] is more than 200 µM.

In the case of `Cn1cc(-c2sc3c(-c4cccc(C(F)(F)F)c4)c(Cc4cccc5ccccc45)cc(=O)n3c2C(=O)O)nn1`, the EC50 in experiment [2] came out at 9 µM.

As to `O=C(O)[C@@H]1CSc2c(-c3cn(Cc4ccccc4)nn3)c(Cc3cccc4ccccc34)c(Br)c(=O)n21`, the EC50 in experiment [2] amounted to 100 µM.

With `Cc1ccc(Cn2cc(-c3c(Cc4cccc5ccccc45)c(Br)c(=O)n4c3SC[C@H]4C(=O)O)nn2)cc1`, the inhibition entry in experiment [1] is “inactive”. In addition, the EC50 in experiment [2] amounted to 200 µM.

For `O=C(O)[C@@H]1CSc2c(-c3cn(Cc4ccc([N+](=O)[O-])cc4)nn3)c(Cc3cccc4ccccc34)c(Br)c(=O)n21`, in experiment [2], the EC50 is 35 µM.

For `O=C(O)[C@@H]1CSc2c(-c3cn(CC4CC4)nn3)c(Cc3cccc4ccccc34)cc(=O)n21`, the inhibition result in experiment [1] is “inactive”. Further, the EC50 in experiment [2] was more than 200 µM.

`CCn1cc(-c2c(Cc3cccc4ccccc34)c(Br)c(=O)n3c2SC[C@H]3C(=O)O)nn1`: in experiment [1], the inhibition result is “inactive”. Also, the EC50 in experiment [2] was more than 200 µM.

Regarding `Cc1ccc(Cn2cc(-c3c(Cc4cccc5ccccc45)cc(=O)n4c3SC[C@H]4C(=O)O)nn2)cc1`, the EC50 in experiment [2] is 75 µM.

Take `O=C(O)[C@@H]1CSc2c(-c3cn(Cc4ccccc4)nn3)c(Cc3cccc4ccccc34)cc(=O)n21`: in experiment [2], the EC50 turned out to be 100 µM.

On to `O=C(O)c1c(-c2cn(Cc3ccccc3)nn2)sc2c(C3CC3)c(Cc3cccc4ccccc34)cc(=O)n12`, for which the inhibition entry in experiment [1] is “inactive”. For the same molecule, in experiment [2], the EC50 was more than 200 µM.

As to `O=C(O)[C@@H]1CSc2c(-c3cn([C@H](CO)Cc4ccccc4)nn3)c(Cc3cccc4ccccc34)c(Br)c(=O)n21`, in experiment [2], the EC50 was determined as 150 µM.

For the molecule `O=C(O)[C@@H]1CSc2c(-c3cn([C@H](CO)Cc4ccccc4)nn3)c(Cc3cccc4ccccc34)cc(=O)n21`, the inhibition result in experiment [1] is “inactive”. In addition, the EC50 in experiment [2] is more than 200 µM.

As to `O=C(O)c1c(-c2c[nH]nn2)sc2c(-c3cccc(C(F)(F)F)c3)c(Cc3cccc4ccccc34)cc(=O)n12`, the inhibition entry in experiment [1] was “inactive”. Moreover, in experiment [2], the EC50 was more than 200 µM.

For the molecule `CCn1cc(-c2c(Cc3cccc4ccccc34)cc(=O)n3c2SC[C@H]3C(=O)O)nn1`, the inhibition entry in experiment [1] is “inactive”. For the same molecule, in experiment [2], the EC50 is more than 200 µM.
